Assay results as given in PMC3586205 (European journal of pharmacology, 2012).
pKi: −log10 of the molar value. “Also recorded” adds a separate entry of the source. Like-named read-outs stand apart in the source and are kept apart here.

How the values were obtained:
[1] = test system: cannabinoid agonist-like effects in mice; settings: cited from earlier work; for % of maximal cannabinoid agonist-like activity in each of the four tests: ref Wiley et al. (2012); for profile in test battery: ref Wiley et al. (2011)
[2] = test system: tail flick latency in mice; settings: cited from earlier work; for %MPE, maximum possible antinociceptive effect in tail flick (maximum effect): 10 mg/kg i.v.; for %MPE tail flick (maximum effect): 30 mg/kg i.v.; for %MPE tail flick ED50 (95% confidence limits): i.v.
[3] = test system: spontaneous activity in mice; settings: cited from earlier work; for SA ED50 (95% confidence limits): i.v.
ring immobility in mice = settings: cited from earlier work
food intake in mice [4] = assay: Feeding behavior: 1-h food intake after 24-h food deprivation; type: in vivo; settings: for decrease in feeding compared to vehicle: 60 min pre-session, significant
[5] = molecular target: T1, human cannabinoid CB2 receptor (Homo sapiens, UniProt P34972); settings: read-out: CB2 Ki (± SEM), displacement of [3H]CP55,940, cited from earlier work
[6] = molecular target: T2, human cannabinoid CB1 receptor (Homo sapiens, UniProt P21554); settings: cited from earlier work
[7] = molecular target: T2, human cannabinoid CB1 receptor; assay: Cannabinoid CB1 receptor radioligand binding, displacement of [3H]CP55,940
[8] = molecular target: T1, human cannabinoid CB2 receptor; assay: Cannabinoid CB2 receptor radioligand binding, displacement of [3H]CP55,940
Procedure, shortened: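 CHO cells stably expressing human CB2 receptor; membranes made in 50 mM Tris-HCl, 3 mM MgCl2, 1 mM EGTA, pH 7.4. Membrane (10 μg protein) incubated with 1 nM [3H]CP55,940 and varying test compound in 50 mM Tris-HCl pH 7.4, 3 mM MgCl2, 0.2 mM EGTA, 0.5% BSA, 60 min at 30 °C. Non-specific binding was taken with 1 μM unlabeled CP55,940. Bound and free were separated by GF/B filtration with cold Tris-BSA washes, then counted by liquid scintillation.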

[9] = test system: spontaneous activity in mice; assay: Spontaneous; type: in vivo; settings: 30 mg/kg i.v.
Procedure, shortened: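 Separate groups of mice per dose were injected i.v. with vehicle (ethanol:Emulphor-620:saline 1:1:18) or test compound. Five minutes later each was placed in an activity chamber for 10 min. Total photobeam interruptions were counted and expressed as % inhibition of the vehicle group. ED50s were derived by log-dose linear regression, taking 90% inhibition as maximal.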

[10] = test system: tail flick latency in mice; assay: Tail flick antinociception, mouse test battery; type: in vivo; settings: 30 mg/kg i.v.
Procedure, shortened: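 Baseline tail-flick latency was taken to radiant heat (bright light) before i.v. injection of vehicle (ethanol:Emulphor-620:saline 1:1:18) or test compound. Latency was re-measured 20 min post-injection with a 10 s cutoff. Result expressed as %MPE = [(test−control latency)/(10−control)] × 100, separate groups per dose.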

[11] = test system: rectal temperature in mice; settings: cited from earlier work; for RT (maximum effect): 30 mg/kg i.v.; for RT ED50 (95% confidence limits): i.v.
food intake in mice [12] = settings: ref Wiley et al., cited from earlier work; for dose (as low as) that suppressed eating: same food intake protocol, 2005
[13] = 3 mg/kg i.v., ref Wiley et al. (2012)
[14] = read-out: CB1 Ki (± SEM), displacement of [3H]CP55,940, ref Wiley et al. (2012)
[15] = 10 mg/kg i.v., stim=stimulation, ref Wiley et al. (2012)
[16] = 10 mg/kg i.v., ref Wiley et al. (2012)
[17] = 30 mg/kg i.v., ref Wiley et al. (2001)
[18] = read-out: CB1 Ki (± SEM), displacement of [3H]CP55,940, ref Wiley et al. (2011)
[19] = read-out: CB1 receptor binding affinity Ki, ref Wiley et al., 2005
[20] = present study and H.A. Navarro, personal communication

T2 sequence (P21554 whole entry): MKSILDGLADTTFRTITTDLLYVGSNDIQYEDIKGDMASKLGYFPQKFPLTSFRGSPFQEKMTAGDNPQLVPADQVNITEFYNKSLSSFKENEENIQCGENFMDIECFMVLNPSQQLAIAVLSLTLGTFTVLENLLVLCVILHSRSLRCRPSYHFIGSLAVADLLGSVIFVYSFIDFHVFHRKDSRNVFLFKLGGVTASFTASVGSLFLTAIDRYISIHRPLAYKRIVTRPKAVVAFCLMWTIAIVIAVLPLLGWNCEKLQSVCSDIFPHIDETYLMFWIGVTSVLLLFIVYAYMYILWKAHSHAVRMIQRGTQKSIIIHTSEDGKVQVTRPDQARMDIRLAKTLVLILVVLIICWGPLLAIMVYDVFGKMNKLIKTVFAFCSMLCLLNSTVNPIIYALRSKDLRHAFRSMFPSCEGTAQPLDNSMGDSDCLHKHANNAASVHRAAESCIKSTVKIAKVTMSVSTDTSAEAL
T1 sequence (P34972 whole entry): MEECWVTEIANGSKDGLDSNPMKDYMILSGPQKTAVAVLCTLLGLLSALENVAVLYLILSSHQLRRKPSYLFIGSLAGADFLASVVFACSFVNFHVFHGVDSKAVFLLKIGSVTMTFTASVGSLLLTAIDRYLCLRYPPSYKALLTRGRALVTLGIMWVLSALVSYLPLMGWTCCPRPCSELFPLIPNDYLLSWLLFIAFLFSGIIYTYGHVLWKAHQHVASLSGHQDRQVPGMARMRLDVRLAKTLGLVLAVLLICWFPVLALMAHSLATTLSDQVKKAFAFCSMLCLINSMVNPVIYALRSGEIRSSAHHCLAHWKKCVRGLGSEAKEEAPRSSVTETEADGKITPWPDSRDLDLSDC

## 3-bromopropyl carboxamide analog [Compound O-2154]
[1]; 3 mg/kg
  % of maximal cannabinoid agonist-like activity in each of the four tests: at least 50%
[2]; [13]
  %MPE in tail flick (single dose): 50% (3)
[3]; [13]
  SA, % inhibition of activity of vehicle control group (single dose): 70% (3)
Ring immobility in mice; [13]
  RI, % time immobile (single dose): 35% (3)
Food intake in mice [4]; 56 mg/kg i.p.
  decrease in feeding compared to vehicle: 60%
[5]; ref Wiley et al. (2012)
  pKi: 6.14
[6]; [14]
  pKi: 7.42

## 3-cyanopropyl carboxamide analog [Compound O-2155]
[1]; 10 mg/kg
  % of maximal cannabinoid agonist-like activity in each of the four tests: at least 50%
[2]; ref Wiley et al. (2012)
  %MPE, maximum possible antinociceptive effect in tail flick (maximum effect): 89% (10)
[3]; [15]
  SA, % inhibition of activity of vehicle control group (maximum effect): 86% (10)
Ring immobility in mice; [16]
  RI, % time immobile on elevated ring (maximum effect): 47% (10)
Food intake in mice [4]; 30 mg/kg i.p.
  decrease in feeding compared to vehicle: 55%
[5]; ref Wiley et al. (2012)
  pKi: 5.73
[6]; [14]
  pKi: 6.65

## Cc1c(C(=O)NCC2CCC(CNS(C)(=O)=O)CC2)nn(-c2ccc(Cl)cc2Cl)c1-c1ccc(Cl)cc1 (centres unmarked) [13226–70, 5-(4-chlorophenyl)-1-(2,4-dichlorophenyl)–N-{[4-(methanesulfonamido-methyl)cyclohexyl]methyl}-4-methyl-1H-pyrazole-3-carboxamide]
Food intake in mice [4]; doses up to 30 mg/kg i.p.
  effect on food intake: failed to alter food intake

## O=C(NN1CCCCC1)c1nn(-c2ccc(Cl)cc2Cl)c2cc(Br)ccc12 [Compound O-1654, 6-bromo-1-(2,4-dichlorophenyl)–N-(piperidin-1-yl)-1H-indazole-3-carboxamide]
[7]
  pKi: 6.06
Food intake in mice [4]; doses up to 100 mg/kg i.p.
  effect on food intake: did not affect food intake
[8]
  pKi: 5.93

## CC1=CC[C@@H]2[C@@H](C1)c1c(O)cc(C(C)(C)CCCCCC(=O)NCCc3ccc(S(N)(=O)=O)cc3)cc1OC2(C)C [Compound O-1689, 7-[(6aR,10aR)-1-hydroxy-6,6,9-trimethyl-6a,7,10,10a-tetrahydro-6H-benzo[c]chromen-3-yl]-7-methyl-N-(4-sulfamoylphenethyl]octanamide]
[7]
  pKi: 7.42
[9]
  SA, % inhibition of activity of vehicle control group (maximum effect): 46% (30)
Food intake in mice [4]; i.p., doses not stated in text (Fig. 2)
  effect on food intake: failed to affect food intake
[10]
  %MPE tail flick (maximum effect): inactive (30)

## CCCCC(C)c1ccc(-c2c(C)c(C(=O)NN3CCCCC3)nn2-c2ccc(Cl)cc2Cl)cc1 (centres unmarked) [Compound O-1690, 1-(2,4-dichlorophenyl)-5-[4-(hexan-2-yl)phenyl]-4-methyl-N-(piperidin-1-yl)-1H-pyrazole-3-carboxamide]
[1]; ref Wiley et al., 2001
  activity in test battery when tested alone: inactive
[2]; ref Wiley et al. (2001)
  %MPE tail flick (maximum effect): inactive (30)
[11]; ref Wiley et al. (2001)
  RT (maximum effect): inactive (30)
[3]; [17]
  SA (maximum effect): inactive (30)
Ring immobility in mice; [17]
  RI (maximum effect): inactive (30)
Food intake in mice [4]; doses up to 30 mg/kg i.p.
  effect on food intake: did not alter food intake
[6]; read-out: CB1 Ki (± SEM), displacement of [3H]CP55,940, ref Wiley et al. (2001)
  pKi: 8.59

## CC1=CC[C@@H]2[C@@H](C1)c1ccc(CC#CCCCC(=O)NCCc3ccc(S(N)(=O)=O)cc3)cc1OC2(C)C [Compound O-1720]
[7]; read-out: CB1 Ki (± SEM), displacement of [3H]CP55,940
  pKi: 6.04
Food intake in mice [4]; 100 mg/kg i.p.
  decrease in feeding compared to vehicle: 24%
Food intake in mice [4]; i.p.
  dose that significantly decreased feeding: 100 mg/kg
[8]; read-out: CB2 Ki (± SEM), displacement of [3H]CP55,940
  pKi: 6.10

## CCS(=O)(=O)NCCCC#CCc1cc(O)c2c(c1)OC(C)(C)[C@@H]1CC=C(C)C[C@@H]21 [Compound O-1991, N-{6-[(6aR,10aR)-1-hydroxy-6,6,9-trimethyl-6a,7,10,10a-tetrahydro-6H-benzo[c]chromen-3-yl]hex-4-yn-1-yl}ethane-sulfonamide]
[1]
  profile in test battery: exhibit agonist-like in vivo effects
[2]; ref Wiley et al. (2011)
  %MPE tail flick ED50 (95% confidence limits): 0.9 (0.6–1.4) mg/kg
[11]; ref Wiley et al. (2011)
  RT ED50 (95% confidence limits): 0.8 (0.4–1.6) mg/kg
[3]; ref Wiley et al. (2011)
  SA ED50 (95% confidence limits): 2 (1–3) mg/kg
Food intake in mice [4]; 56 mg/kg i.p.
  decrease in feeding compared to vehicle: 79%
Food intake in mice [4]; i.p.
  dose that significantly decreased feeding: 56 mg/kg
[5]; ref Wiley et al. (2011)
  pKi: 8.85
[6]; [18]
  pKi: 7.52

## CC1=CCC2C(C1)c1c(O)cc(CC#CCCCNS(C)(=O)=O)cc1OC2(C)C (centres unmarked) [Compound O-2050, 3-(6′-methane-sulfamidohex-2-yne)-Δ^8-tetrahydrocannabinol]
Food intake in mice [12]; same procedure, 2011
  effect on food intake: decrease food intake
[1]
  profile in test battery: did not affect responses in the in vivo test battery
[2]; ref Wiley et al. (2011)
  %MPE tail flick (maximum effect): inactive (30)
[11]; ref Wiley et al. (2011)
  RT (maximum effect): inactive (30)
[3]; 30 mg/kg i.v., ref Wiley et al. (2011)
  SA, % inhibition of activity of vehicle control group (maximum effect): 69% (30)
[5]; ref Wiley et al. (2011)
  pKi: 9.70
[6]; read-out: CB1 Ki (± SEM)
  pKi: 8.60

## CCS(=O)(=O)NCCCCC(C)(C)c1cc(O)c2c(c1)OC(C)(C)[C@@H]1CC=C(C)C[C@@H]21 [Compound O-2113, N-{5-[(6aR,10aR)-1-hydroxy-6,6,9-tri-methyl-6a,7,10,10a-tetrahydro-6H-benzo[c]chromen-3-yl]-5-methylhexyl}ethanesulfonamide]
[1]
  profile in test battery: exhibit agonist-like in vivo effects
[2]; ref Wiley et al. (2011)
  %MPE tail flick ED50 (95% confidence limits): 0.3 (0.1–1) mg/kg
[11]; ref Wiley et al. (2011)
  RT ED50 (95% confidence limits): 1.4 (0.3–4.6) mg/kg
[3]; ref Wiley et al. (2011)
  SA ED50 (95% confidence limits): 0.4 (0.1–1.8) mg/kg
Food intake in mice [4]; 30 mg/kg i.p.
  decrease in feeding compared to vehicle: 97%
Food intake in mice [4]; i.p.
  dose that significantly decreased feeding: 30 mg/kg
[5]; ref Wiley et al. (2011)
  pKi: 10.10
[6]; [18]
  pKi: 8.77

## Cc1c(C(=O)NN2CCCCC2)nn(-c2ccc(Cl)cc2Cl)c1-c1ccc(CCCCCN=[N+]=[N-])cc1 [Compound O-3257, 5-(4-(5-azidopentyl)phenyl)-1-(2,4-dichlorophenyl)-4-methyl-N-(piperidin-1-yl)-1H-pyrazole-3-carboxamide, reference compound]
Food intake in mice [12]
  dose (as low as) that suppressed eating: 1 mg/kg
[6]; [19]
  pKi: 8.66

## Cc1c(C(=O)NN2CCCCC2)nn(-c2ccc(Cl)cc2Cl)c1-c1ccc(CCCCC[N+](=O)[O-])cc1 [Compound O-3259, 1-(2,4-dichlor-ophenyl)-4-methyl-5-(4-(5-nitropentyl)phenyl)–N-(piperidin-1-yl)-1H-pyrazole-3-carboxamide, reference compound]
Food intake in mice [12]
  dose (as low as) that suppressed eating: 1 mg/kg
[6]; [19]
  pKi: 8.92

## Cc1c(C(=O)NN2CCCCC2)nn(-c2ccc(Cl)cc2Cl)c1-c1ccc(Cl)cc1 [Rimonabant, reference compound]
[2]; ref Wiley et al. (2012)
  %MPE, maximum possible antinociceptive effect in tail flick (maximum effect): inactive (10)
[11]; [16]
  RT, change in rectal temperature compared to pre-drug (maximum effect): inactive (10)
[3]; [15]
  SA, % inhibition of activity of vehicle control group (maximum effect): stim (10)
Food intake in mice [4]; 1 mg/kg i.p.
  decrease in feeding compared to vehicle: 47%
Food intake in mice [4]; 10 mg/kg i.p.
  decrease in feeding compared to vehicle: 41%

## Hemopressin [reference compound]
[7]; [20]
  displacement of [3H]CP55,940 from CB1 receptors: failed to displace
Food intake in mice [4]; doses up to 3 mg/kg i.p.
  effect on food intake: did not affect food intake; also recorded: did not affect feeding
[8]; [20]
  displacement of [3H]CP55,940 from CB2 receptors: failed to displace

## N-allyl carboxamide analog [Compound O-4373]
[11]; ref Wiley et al. (2012)
  RT ED50 (95% confidence limits): 2.9 (2.1–5.0) mg/kg
[3]; ref Wiley et al. (2012)
  SA ED50 (95% confidence limits): 2.3 (1.0–5.2) mg/kg
Ring immobility in mice; i.v., ref Wiley et al. (2012)
  RI ED50 (95% confidence limits): 4.2 (2.5–7.0) mg/kg
Food intake in mice [4]; 30 mg/kg i.p.
  decrease in feeding compared to vehicle: 73%
[5]; ref Wiley et al. (2012)
  pKi: 5.77
[6]; [14]
  pKi: 6.83
